Assay results as given in ChEMBL document CHEMBL3739314, “Discovery of Nanomolar Dengue and West Nile Virus Protease Inhibitors Containing a 4-Benzyloxyphenylglycine Residue” (J Med Chem, 2015).
Activity calls are given as the source filed them. The calls are words filed in the database; no cut-off is given here. Square brackets hold non-standard residues; d marks the D form. Peptide text beside a SMILES is read from it. * marks the point of attachment. dPhg = N[C@@H](C(=O)O)c1ccccc1; Bz = O=C(c1ccccc1)*

Columns and labels:
dengue virus type 2 [1] = assay: Inhibition of Dengue virus serotype-2 NS2B-NS3 protease using 2-Abz-Nle-Lys-Arg-Arg-Ser-(3-NO2)-Tyr-NH2 as substrate at 50 uM preincubated with protein for 15 mins followed by substrate addition measured for 15 mins by FRET assay
West Nile virus [2] = assay: Inhibition of West Nile virus NS2B-NS3 protease using 2-Abz-Gly-Leu-Lys-Arg-Gly-Gly-[…]-Tyr-NH2 as substrate at 50 uM preincubated with protein for 15 mins followed by substrate addition measured for 15 mins by FRET assay
Outline: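 Linked WNV NS2B-NS3 protease (150 nM) was preincubated 15 min with inhibitor (50 μM final) in 50 mM Tris-HCl pH 9, 10% ethylene glycol, 0.0016% Brij 58. […] Percent inhibition was taken from the slope relative to the no-inhibitor control, in triplicate.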

[3] = target: Prothrombin (Homo sapiens) (UniProt P00734); assay: Inhibition of thrombin (unknown origin) using Boc-Val-Pro-Arg-AMC as substrate at 25 uM preincubated with protein for 15 mins followed by substrate addition measured for 10 mins by continuous fluorimetric assay relative to control
[4] = Inhibition of Dengue virus serotype-2 NS2B-NS3 protease using 2-Abz-Nle-Lys-Arg-Arg-Ser-(3-NO2)-Tyr-NH2 as substrate preincubated with protein for 15 mins followed by substrate addition measured for 15 mins by FRET assay; parameters: species or system dengue virus type 2
Outline: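 DENV-2 NS2B-NS3 linked construct at 30 nM (15 nM in some cases), same pH 9 Tris buffer, 15 min preincubation and FRET read-out. Eight inhibitor concentrations spanned 0–1, 0–2, 0–6 or 0–50 μM, with substrate at 50 μM. IC50 was fitted from triplicates.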

[5] = Half life in Sprague-Dawley rat liver microsomes incubated for 30 mins by UV-HPLC method; type: ADME
Outline: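 Pooled male rat liver microsomes (0.2 mg/mL protein) with NADPH (10 mM) in DPBS were preincubated 15 min at 37 °C. Compound (100 μM) was added and incubated at 37 °C; aliquots were taken at 0, 2, 5, 10, 20 and 30 min. Samples were quenched with equal-volume acetonitrile, chilled and centrifuged, and parent remaining was quantified by RP-HPLC UV against reference peak areas. Testosterone served as positive control.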

[6] = Cytotoxicity against human HuH7 cells infected with Dengue virus serotype-2 assessed as cell viability after 48 hrs by Cell-Titer-Glo luminescent viability assay; type: cell-based, Huh-7
Outline: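 Huh-7 cells (10^4/well) were seeded in DMEM + 10% FBS overnight, then infected with WT DENV-2 (MOI 1) in the presence of compound, triplicate per concentration. After 48 h at 37 °C, medium was replaced with fresh DMEM and viability was read by CellTiter-Glo luminescence. CC50 was determined.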

dengue virus type 2 [7] = assay: Antiviral activity against Dengue virus serotype-2 infected in African green monkey Vero cells after 7 days by virus yield reduction assay; type: functional, organism-based
[8] = Inhibition of West Nile virus NS2B-NS3 protease using 2-Abz-Gly-Leu-Lys-Arg-Gly-Gly-[…]-Tyr-NH2 as substrate preincubated with protein for 15 mins followed by substrate addition measured for 15 mins by FRET assay
Outline: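 WNV NS2B-NS3 linked construct at 75 nM (40 nM in one case) in pH 9 Tris buffer, preincubated 15 min with eight inhibitor concentrations (ranges 0–1 up to 0–50 μM). Substrate was 50 μM, with FRET readout over 15 min. IC50 was fitted from triplicates.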

Trypsin (Homo sapiens) = Trypsin (Homo sapiens) (UniProt P07477+P07478+P35030); assay: Inhibition of trypsin (unknown origin) using Boc-Val-Pro-Arg-AMC as substrate at 25 uM preincubated with protein for 15 mins followed by substrate addition by continuous fluorimetric assay relative to control
[9] = Retention time of compound by RP-HPLC analysis; type: physicochemical
West Nile virus [10] = assay: Antiviral activity against West Nile virus infected in human HuH7 cells after 3 days by virus yield reduction assay; type: functional, organism-based; conditions: Huh-7, 72 h
[11] = Cytotoxicity against human HuH7 cells infected with West Nile virus assessed as cell viability after 48 hrs by Cell-Titer-Glo luminescent viability assay; type: cell-based, Huh-7
Outline: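 Huh-7 cells (10^4/well, DMEM + 10% FBS, overnight) were infected with WT WNV (MOI 0.1) alongside compound, each concentration in triplicate. After 48 h at 37 °C, fresh DMEM was added and viability was measured by CellTiter-Glo luminescence. CC50 was determined.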

[12] = Selectivity index, ratio of CC50 for African green monkey Vero cells to EC50 for Dengue virus serotype-2 infected in African green monkey Vero cells; type: toxicity, cell-based; conditions: read-out: Ratio CC50/EC50
West Nile virus [13] = assay: Inhibition of West Nile virus NS2B-NS3 protease at 0 to 48 uM incubated for 1 hr by tryptophan quenching assay
dengue virus type 2 [14] = assay: Competitive inhibition of Dengue virus serotype-2 NS2B-NS3 protease in presence of aprotinin by fluorescence displacement assay based Cheng-Prusoff plot
West Nile virus [15] = assay: Competitive inhibition of West Nile virus NS2B-NS3 protease in presence of aprotinin by fluorescence displacement assay based Cheng-Prusoff plot
dengue virus type 2 [16] = assay: Inhibition of Dengue virus serotype-2 NS2B-NS3 protease at 0 to 48 uM incubated for 1 hr by tryptophan quenching assay
[17] = Permeability of compound assessed as compound mass retention after 5 hrs by PAMPA; type: ADME
Outline: (§1)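 Precoated PAMPA plates were equilibrated 1 h at room temperature. Donor wells received 200 μM compound in PBS, in triplicate, and acceptor wells received PBS. After 5 h at room temperature, donor and acceptor concentrations were quantified by RP-HPLC UV at 254 nm against six-point calibration curves (10–200 μM). Pe and mass retention were calculated by literature formulas.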

[18] = Permeability of compound after 5 hrs by PAMPA; type: ADME; conditions: read-out: permeability; outline: as §1
West Nile virus [19] = assay: Inhibition of West Nile virus NS2B-NS3 protease using 2-Abz-Gly-Leu-Lys-Arg-GlyGly-[…]-Tyr-NH2 as substrate preincubated with protein for 15 mins followed by substrate addition measured for 15 mins by FRET assay relative to Bz-Lys-Arg-Phg-NH2
dengue virus type 2 [20] = assay: Inhibition of Dengue virus serotype-2 NS2B-NS3 protease using 2-Abz-Nle-Lys-Arg-Arg-Ser-(3-NO2)-Tyr-NH2 as substrate preincubated with protein for 15 mins followed by substrate addition measured for 15 mins by FRET assay relative to Bz-Lys-Arg-Phg-NH2

Compound	inhibition (dengue virus type 2 [1]) [%]	inhibition (West Nile virus [2]) [%]	inhibition [3]	IC50 [4] [nM]	EC50 (dengue virus type 2 [7]) [µM]	IC50 [8] [nM]	inhibition (Trypsin (Homo sapiens))	Retention_time [9] [min]	CC50 at 48 h [6] [µM]	also measured
COc1cccc(COc2ccc([C@@H](NC(=O)[C@H](CCCCN)NC(=O)[C@H](CCCNC(=N)N)NC(=O)c3cccs3)C(N)=O)cc2)c1		99.3	inactive	68	54.6	231	inactive	2.71	> 100	half-life [5]: 93 min
N=C(N)NCCC[C@H](NC(=O)c1ccccc1)C(=O)N[C@@H](CCCCN)C(=O)N[C@@H](C(N)=O)c1ccc(O)cc1	98	75.1		2030						
N=C(N)NCCC[C@H](NC(=O)c1cccs1)C(=O)N[C@@H](CCCCN)C(=O)N[C@@H](C(N)=O)c1ccc(OCc2ccc(Cl)c(Cl)c2)cc1		98	inactive	79	4.06	79	inactive	3.22	> 100	EC50 (West Nile virus [10]): 23.3 µM; CC50 at 48 h [11]: > 100 µM; selectivity ratio [12]: > 25
N=C(N)NCCC[C@H](NC(=O)c1ccccc1)C(=O)N[C@@H](C(N)=O)c1ccc(OCc2ccccc2)cc1	31	27.5								
N=C(N)NCCC[C@H](NC(=O)c1ccc(-c2cccs2)s1)C(=O)N[C@@H](CCCCN)C(=O)N[C@@H](C(N)=O)c1ccc(OCc2ccc(Cl)c(Cl)c2)cc1		100	inactive	215	7.6	365	inactive	3.6	40	permeability [17]: 2.5%; Papp at 5 h [18]: 0.79 ×10⁻⁶ cm/s
N=C(N)NCCC[C@H](NC(=O)c1ccccc1)C(=O)N[C@@H](CCCCN)C(=O)N[C@H](C(N)=O)c1ccc(OCc2ccccc2)cc1	99.9	88		935						
N=C(N)NCCC[C@H](NC(=O)[C@H](CCCCN)NC(=O)c1ccccc1)C(=O)N[C@@H](C(N)=O)c1ccc(OCc2ccccc2)cc1	77	91.7								
N=C(N)NCCC[C@H](NC(=O)c1ccccc1)C(=O)N[C@@H](CCCCN)C(=O)N[C@@H](C(N)=O)c1ccc(OCc2ccccc2)cc1	100	101	< 30%	367	7.94	728	inactive	2.83	> 100	fold change (FC) (West Nile virus [19]): 80; Ki [4]: 307 nM; fold change (FC) (dengue virus type 2 [20]): 9; Ki [8]: 536 nM
NCCCC[C@H](NC(=O)c1ccccc1)C(=O)N[C@@H](C(N)=O)c1ccc(OCc2ccccc2)cc1	16.4	11.4								

Second part, led by results:

inhibition (dengue virus type 2 [1]) [%]	inhibition (West Nile virus [2]) [%]	inhibition [3]	IC50 [4] [nM]	EC50 (dengue virus type 2 [7]) [µM]	IC50 [8] [nM]	inhibition (Trypsin (Homo sapiens))	Retention_time [9] [min]	Compound	CC50 at 48 h [6] [µM]	also measured
26.8	19.9							N=C(N)NCCC[C@@H](NC(=O)[C@@H](CCCCN)NC(=O)c1ccccc1)C(=O)N[C@@H](C(N)=O)c1ccc(OCc2ccccc2)cc1		
23.5	64							N=C(N)NCCC[C@@H](NC(=O)[C@@H](CCCCN)NC(=O)c1ccccc1)C(=O)N[C@H](C(N)=O)c1ccc(OCc2ccccc2)cc1		
	100	inactive	18	20.4	50	inactive	3.11	N=C(N)NCCC[C@H](NC(=O)c1nccs1)C(=O)N[C@@H](CCCCN)C(=O)N[C@@H](C(N)=O)c1ccc(OCc2ccc(C(F)(F)F)cc2)cc1	> 100	EC50 (West Nile virus [10]): 23.4 µM; inhibition (West Nile virus [13]): Active; Ki [4]: 12 nM; half-life [5]: 45 min; inhibition (dengue virus type 2 [14]): Active; inhibition (West Nile virus [15]): Active; Ki [8]: 39 nM; CC50 at 48 h [11]: > 100 µM; inhibition (dengue virus type 2 [16]): Active
96.6	79.2		9700					N=C(N)NCCC[C@H](NC(=O)c1ccccc1)C(=O)N[C@@H](CCCCN)C(=O)N[C@H](C(N)=O)c1ccc(O)cc1		
	91.3	inactive	130	7.12		inactive	3.34	CC(C)(C)c1ccc(COc2ccc([C@@H](NC(=O)[C@H](CCCCN)NC(=O)[C@H](CCCNC(=N)N)NC(=O)c3ccc(Cl)s3)C(N)=O)cc2)cc1	> 100	permeability [17]: 0.44%; Papp at 5 h [18]: 0.33 ×10⁻⁶ cm/s
29.4	71.3							N=C(N)NCCC[C@@H](NC(=O)c1ccccc1)C(=O)N[C@H](CCCCN)C(=O)N[C@H](C(N)=O)c1ccc(OCc2ccccc2)cc1		
99.3	99		3790		3780			N=C(N)NCCC[C@H](NC(=O)c1ccccc1)C(=O)N[C@@H](CCCCN)C(=O)N[C@@H](C(N)=O)c1ccccc1 (Bz-Arg-Lys-[dPhg]-NH2)		
